Experimental data reported in ChEMBL document CHEMBL3992522, “Antileishmanial Activity of Pyrazolopyridine Derivatives and Their Potential as an Adjunct Therapy with Miltefosine” (J Med Chem, 2017).
pIC50: −log10 of the molar value.

Key:
[1] = test system: Leishmania donovani; assay: Antileishmanial activity against Leishmania donovani MHOM/IN/80/DD8 promastigote forms harboring luciferase gene at 25 uM after 72 hrs by Steady-Glo reagent based luminescence assay relative to control; format: functional; conditions: MHOM/IN/80/DD8, 72 h, read-out: GI
Procedure, shortened: (§1)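 Exponential-phase Dd8-Luc promastigotes at 1×10^6/mL in M199 with 10% FBS, 24 °C, given 50 and 25 µM for 72 h. Vehicle 0.1% DMSO. Steady-Glo added 1:1, luminescence (RLU) read. IC50 from four-parameter Hill regression, derived only where inhibition exceeded 90%. Means of at least three independent experiments.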

[2] = test system: Leishmania donovani; assay: Antileishmanial activity against Leishmania donovani MHOM/IN/80/DD8 promastigote forms harboring luciferase gene at 50 uM after 72 hrs by Steady-Glo reagent based luminescence assay relative to control; format: functional; conditions: MHOM/IN/80/DD8, 72 h, read-out: GI; procedure, shortened: as §1
[3] = test system: Leishmania donovani; assay: Antileishmanial activity against Leishmania donovani MHOM/IN/80/DD8 amastigote forms harboring luciferase gene infected in mouse J774 cells at 25 uM after 72 hrs by Steady-Glo reagent based luminescence assay relative to control; format: functional; conditions: MHOM/IN/80/DD8, J774, 72 h, read-out: GI
Procedure, shortened: (§2)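 Stationary-phase luciferase-expressing Dd8 promastigotes infected into J774 macrophages (4×10^4/mL seeded, 24 h, 37 °C, 5% CO2) at 1:8 macrophage:parasite for 24 h. Non-internalised parasites washed off. Compounds added at 50 and 25 µM in RPMI/10% FBS for 72 h. Lysis with Steady-Glo luciferin reagent plus PBS, luminescence read. Inhibition relative to untreated infected controls.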

[4] = test system: Leishmania donovani; assay: Antileishmanial activity against Leishmania donovani MHOM/IN/80/DD8 amastigote forms harboring luciferase gene infected in mouse J774 cells at 50 uM after 72 hrs by Steady-Glo reagent based luminescence assay relative to control; format: functional; conditions: MHOM/IN/80/DD8, J774, 72 h, read-out: GI; procedure, shortened: as §2
[5] = test system: Leishmania donovani; assay: Antileishmanial activity against Leishmania donovani MHOM/IN/80/DD8 amastigote forms harboring luciferase gene infected in mouse J774 cells after 72 hrs by Steady-Glo reagent based luminescence assay; format: functional, cell-based; conditions: MHOM/IN/80/DD8, J774, 72 h
[6] = Cytotoxicity against mouse J774 cells assessed as reduction in cell viability after 72 hrs by MTT assay; format: cell-based
Procedure, shortened: (§3)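 Vero and J774 cells seeded at 1×10^5 per well for 24 h, then exposed 72 h to seven two-fold dilutions from 500 to 7.81 μM. MTT solution (5 mg/mL stock) added for 2 h at 37 °C, formazan dissolved in DMSO and read at 540 nm. CC50 derived by the Huber and Koella method.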

[7] = Cytotoxicity against African green monkey Vero cells assessed as reduction in cell viability after 72 hrs by MTT assay; format: cell-based; conditions: chlorocebus sabaeus; procedure, shortened: as §3
[8] = Selectivity index, ratio of CC50 for mouse J774 cells to IC50 for Leishmania donovani MHOM/IN/80/DD8 amastigote forms infected in mouse J774 cells; format: toxicity, cell-based; conditions: read-out: Ratio CC50/IC50
Procedure, shortened: (§4)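 CC50: Vero or J774 cells (1×10^5/well) exposed 72 h to seven two-fold dilutions, 500–7.81 μM; MTT 2 h at 37 °C, formazan in DMSO read at 540 nm. IC50: luciferase-expressing Dd8 amastigotes in J774 macrophages (1:8), 72 h, luminescence, four-parameter Hill fit. SI = CC50/IC50, IC50 mean of three experiments.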

[9] = Selectivity index, ratio of CC50 for African green monkey Vero cells to IC50 for Leishmania donovani MHOM/IN/80/DD8 amastigote forms infected in mouse J774 cells; format: toxicity, cell-based; conditions: read-out: Ratio CC50/IC50; procedure, shortened: as §4
[10] = test system: Leishmania donovani; assay: Antileishmanial activity against Leishmania donovani amastigote forms infected in Balb/c mouse assessed as inhibition of parasitic burden in liver at 5 mg/kg, po administered for 5 consecutive days measured on day 7 post last treatment by Giemsa staining based assay relative to control; format: functional; conditions: 168 h
[11] = test system: Leishmania donovani; assay: Antileishmanial activity against Leishmania donovani amastigote forms infected in Balb/c mouse assessed as inhibition of parasitic burden in spleen at 5 mg/kg, po administered for 5 consecutive days measured on day 7 post last treatment by Giemsa staining based assay relative to control; format: functional; conditions: 168 h
[12] = test system: Mus musculus; assay: Decrease in TGFbeta level in Balb/c mouse splenocytes infected with Leishmania donovani amastigote forms at 25 mg/kg, po administered for 5 consecutive days measured on day 4 post last treatment by sandwich ELISA relative to control; format: functional; conditions: 96 h
[13] = test system: Mus musculus; assay: Increase in IFNgamma level in Balb/c mouse splenocytes infected with Leishmania donovani amastigote forms at 25 mg/kg, po administered for 5 consecutive days measured on day 4 post last treatment by sandwich ELISA relative to control; format: functional
[14] = test system: Mus musculus; assay: Increase in TNFalpha level in Balb/c mouse splenocytes infected with Leishmania donovani amastigote forms at 25 mg/kg, po administered for 5 consecutive days measured on day 4 post last treatment by sandwich ELISA relative to control; format: functional
[15] = test system: Mus musculus; assay: Increase in IL-12 level in Balb/c mouse splenocytes infected with Leishmania donovani amastigote forms at 25 mg/kg, po administered for 5 consecutive days measured on day 4 post last treatment by sandwich ELISA relative to control; format: functional
[16] = test system: Mus musculus; assay: Increase in IFNgamma level in Balb/c mouse splenocytes infected with Leishmania donovani amastigote forms at 25 mg/kg, po administered for 5 consecutive days measured on day 7 post last treatment by sandwich ELISA relative to control; format: functional
[17] = test system: Mus musculus; assay: Increase in TNFalpha level in Balb/c mouse splenocytes infected with Leishmania donovani amastigote forms at 25 mg/kg, po administered for 5 consecutive days measured on day 7 post last treatment by sandwich ELISA relative to control; format: functional
[18] = test system: Mus musculus; assay: Increase in IL-12 level in Balb/c mouse splenocytes infected with Leishmania donovani amastigote forms at 25 mg/kg, po administered for 5 consecutive days measured on day 7 post last treatment by sandwich ELISA relative to control; format: functional
[19] = test system: Mus musculus; assay: Decrease in IL-10 level in Balb/c mouse splenocytes infected with Leishmania donovani amastigote forms at 25 mg/kg, po administered for 5 consecutive days measured on day 4 post last treatment by sandwich ELISA relative to control; format: functional; conditions: 96 h
[20] = test system: Mus musculus; assay: Decrease in TGFbeta level in Balb/c mouse splenocytes infected with Leishmania donovani amastigote forms at 25 mg/kg, po administered for 5 consecutive days measured on day 7 post last treatment by sandwich ELISA relative to control; format: functional; conditions: 168 h
[21] = test system: Mus musculus; assay: Decrease in IL-10 level in Balb/c mouse splenocytes infected with Leishmania donovani amastigote forms at 25 mg/kg, po administered for 5 consecutive days measured on day 7 post last treatment by sandwich ELISA relative to control; format: functional; conditions: 168 h
[22] = test system: Mus musculus; assay: (§5) Increase in iNOS-mediated NO generation in Balb/c mouse splenocytes infected with Leishmania donovani amastigote forms at 25 mg/kg, po for 5 consecutive days measured on day 4 post last treatment followed by soluble Leishmania donovani promastigote antigen-stimulation for 72 hrs by Griess assay relative to control; format: functional
[23] = test system: Mus musculus; assay: as §5, with “5” for “25”, “4 and 7” for “4”; format: functional
Procedure, shortened: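 Splenocytes from treated infected BALB/c mice (5-day regimen, i.p. test compound, oral miltefosine; n = 5) isolated day 4 and day 7 post-treatment. Cultured in phenol red-free RPMI 1640 with 5 μg/mL SLA for 72 h at 37 °C, 5% CO2. Supernatant nitrite measured by Griess assay at 540 nm against a sodium nitrite standard curve.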

`CCCCCCCCCCCCCCCCOP(=O)([O-])OCC[N+](C)(C)C` [MILTEFOSINE] showed an inhibition of growth at 25 µM [1] of 100%, an inhibition of growth at 50 µM [2] of 100% and an inhibition of growth at 25 µM [3] of 99.8%. For the same compound, the inhibition of growth at 50 µM [4] was 100%, the pIC50 [5] was 5.02 and the CC50 at 72 h [6] was 55.7 µM. For the same compound, the CC50 at 72 h [7] was 50.8 µM, the selectivity ratio [8] was 5.8 and the selectivity ratio [9] was 5.3. It also gave an inhibition in vivo at 5 mg/kg [10] of over 75%, an inhibition in vivo at 5 mg/kg [11] of over 61% and an inhibition in vivo at 25 mg/kg [12] of 87.5%. For the same compound, the “fold change (FC)” value [13] was 9.1, the “fold change (FC)” value [14] was 6.5 and the “fold change (FC)” value [15] was 12.9. The “fold change (FC)” value [16] was 8.1, the “fold change (FC)” value [17] was 5.3 and the “fold change (FC)” value [18] was 9.5. For the same compound, the inhibition in vivo at 25 mg/kg [19] was 88.7%, the inhibition in vivo at 25 mg/kg [20] was 94.6% and the inhibition in vivo at 25 mg/kg [21] was 92.9%. The “fold change (FC)” value [22] was 7.4 and the “fold change (FC)” value [23] was 4.3.
